This is a sample that favours compounds with a hit; in the whole collection about 1.5% have one here.
DAGLB inh = diacylglycerol lipase beta (human) inhibition; inhibition, % at 5.17 µM; 340,000 tested, 0.059% active; HEK293T DAGLB membrane lysate, EnzChek fluorogenic substrate; AID 504411; Q8NCG7; in the data active = inhibition above about 34%
ABHD4 inh = ABHD4 (mouse) inhibition, primary FP screen | 370,000 tested, 0.54% active | purified mABHD4, FP-Rh probe fluorescence polarization | Q8VD66 | inhibition, % at 8.92 µM;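 active = inhibition exceeding the mean over every tested compound plus 3 SD, cut at about 30% in these data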
Target sequence (Q8VD66 whole entry, looked up): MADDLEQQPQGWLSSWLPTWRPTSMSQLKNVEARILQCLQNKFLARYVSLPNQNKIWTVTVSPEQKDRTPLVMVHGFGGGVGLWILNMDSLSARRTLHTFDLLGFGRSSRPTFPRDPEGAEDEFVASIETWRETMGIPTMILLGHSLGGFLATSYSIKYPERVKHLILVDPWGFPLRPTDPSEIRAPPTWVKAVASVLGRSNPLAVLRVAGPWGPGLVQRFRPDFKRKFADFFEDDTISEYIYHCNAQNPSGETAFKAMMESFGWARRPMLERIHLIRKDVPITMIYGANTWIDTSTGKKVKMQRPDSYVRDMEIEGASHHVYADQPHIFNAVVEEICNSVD
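Material: mouse ABHD4 enzyme, wild type; Benchmarks: S159A mutant high control, sample median low control; Buffer or medium: HEPES pH 7.0, NaCl, Pluronic buffer; Signal: fluorescence polarization; Read-out: percent inhibition of probe binding, normalized to plate controls; Timing: pre-incubation 45 min, probe exposure 60 min, at 25 °C; Dosing: 8.92 µM, single dose.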
TCR-CD3 inh = inhibitors of human TCR-CD3 interaction. inhibition, % at 9.4 µM. TAMRA-labeled TCR probe fluorescence, biochemical. 360,000 tested, 0.37% active; in the data active = inhibition above about 19%;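 note: recombinant mutant TCR 2C K166C tagged with TAMRA read by polarization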
SIAE primary = inhibitors of human sialic acid acetylesterase SIAE; Q9HAT2; SIAE FP-Rh probe binding, fluorescence polarization; inhibition, % at 9.66 µM; 370,000 tested, 0.69% active; AID 1053197;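 active = inhibition above a cutoff: mean of compounds within the control limits plus 3 SD of those, cut at about 17% in these data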
HTRA1 inh = inhibitors of human serine peptidase HTRA1; 340,000 tested, 0.5% active; AID 504803; recombinant HTRA1, FP-rhodamine activity-based probe, fluorescence polarization; Q92743; inhibition, % at 5.96 µM; in the data active = inhibition above about 36%
ABHD4 confirm = confirmation of mouse ABHD4 inhibitors | shares compounds with ABHD4 inh | 1,800 tested, 55% active | inhibition, % at 8.92 µM | purified mABHD4, FP-Rh probe fluorescence polarization | AID 720658;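 active = mean inhibition across replicates above the hit cutoff set in the primary screen, cut at about 30% in these data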
Large screens that a line does not name were inactive (follow-up assays come after a bar, where shown).

Cc1ccc2c(c1)c(C1=c3ccccc3=NC1=O)c(O)n2C	none
CCOC(=O)C(=O)Nc1nc(-c2ccc3c(c2)CCN3C(=O)C2CC2)c(C)s1	ABHD4 inh 39 | ABHD4 confirm inactive
COc1cccc(C(=O)C2CCCN(Cc3cn[nH]c3C3CCCCC3)C2)c1 (configuration not stated)	none (no result: DAGLB inh, HTRA1 inh)
CCCCn1nnnc1C1(C)CCC(=O)N1C1CC1 (configuration not stated)	none (no result: DAGLB inh, HTRA1 inh)
O=C(O)c1ccc(Nc2ccc(F)c(F)c2)c([N+](=O)[O-])c1	ABHD4 inh 32 | ABHD4 confirm 32
O=c1ccc2cc(O)c(O)cc2o1	ABHD4 inh 50 | ABHD4 confirm inactive
O=C1c2ccc3c4c(ccc(c24)C(=O)N1c1ccc2ccccc2c1)CC3	none
O=C(CCNS(=O)(=O)c1ccccc1C(F)(F)F)NNC(=O)C1COc2ccccc2O1 (configuration not stated)	ABHD4 inh 42 | ABHD4 confirm inactive
Oc1csc(Cc2nc(-c3ccc(-c4ccccc4)cc3)cs2)n1	ABHD4 inh 33 | ABHD4 confirm inactive
Cc1c(C(=O)O)cccc1-n1c(C)cc(/C=N/Nc2ccc([N+](=O)[O-])cn2)c1C	ABHD4 inh 30 | ABHD4 confirm 48
CCOC(=O)[C@@]12CCCC3=C1N(CCC3)C(=O)[C@H]2CC(=O)N1CCSCC1	none (no result: DAGLB inh, TCR-CD3 inh, HTRA1 inh)
Cc1cccc(Nc2ccc(C(=O)O)cc2[N+](=O)[O-])c1C	ABHD4 inh 37 | ABHD4 confirm 30
c1ccc2sc(NN=C3CCCCCC3)nc2c1	ABHD4 inh 36 | ABHD4 confirm 30
COc1ccc(C(=O)C(=O)N2CCN(c3ccc(C)cc3)CC2)cc1OC	none (no result: DAGLB inh, HTRA1 inh)
Cc1nn(Cc2ccccc2)c2c1C(c1cccc(Cl)c1)C(C#N)=C(N)O2 (configuration not stated)	ABHD4 inh 54 | ABHD4 confirm 41
COC(=O)C1CN(CC(C)C)CCS(=O)(=O)N1Cc1ccc(OC)cc1 (configuration not stated)	none (no result: DAGLB inh, TCR-CD3 inh, HTRA1 inh)
CC(C)c1ccc2c(c1)C(N1CCNCC1)Cc1ccc(F)cc1S2 (configuration not stated)	ABHD4 inh 32 (no result: DAGLB inh, HTRA1 inh) | ABHD4 confirm 47
O=c1[nH]c(-c2ccccc2)cn1C1CCN(Cc2ccc(-c3nc4ccccc4nc3-c3ccccc3)cc2)CC1	none (no result: DAGLB inh, HTRA1 inh)
CC1=C(C)CS(=O)N(S(=O)(=O)c2ccccc2)C1 (configuration not stated)	none
COc1cc(NC(=O)Nc2nc(C(N)Cc3ccc(C(F)(F)F)cc3)cs2)cc(OC)c1OC (configuration not stated)	ABHD4 inh 44 (no result: DAGLB inh, HTRA1 inh) | ABHD4 confirm 39
CCN(CC)S(=O)(=O)c1ccc(N/N=C/c2ccccc2OCC(=O)O)c([N+](=O)[O-])c1	ABHD4 inh 35 | ABHD4 confirm 44
CC1=NN(c2nc(-c3ccccc3)cs2)C(=O)C1	ABHD4 inh 49 | ABHD4 confirm 146
NC1=NC(=O)C(=Cc2ccccc2)S1	none
COc1ccc(C(CC(=O)O)NC(=O)COc2ccccc2OC)cc1OC (configuration not stated)	none
COC(=O)C1=C(C)N(Cc2cccc(C(F)(F)F)c2)C(=NCc2ccc3c(c2)OCO3)NC1CCc1ccccc1 (configuration not stated)	none (no result: DAGLB inh, HTRA1 inh)
COCc1cc(N2CCNC[C@H]2C)ccc1N1CCN(Cc2ccccc2)[C@@H](C)C1	none (no result: DAGLB inh, HTRA1 inh)
CCc1c(Cc2ccccc2)ncn1CCc1ccccc1OC	none (no result: DAGLB inh, HTRA1 inh)
CCOc1ccc(N2C(=O)C(Cl)=C(Nc3ccccc3O)C2=O)cc1	ABHD4 inh 34 | ABHD4 confirm inactive
COc1cc(-n2nc(C)c3c2OC(N)=C(C#N)C3c2ccccc2)c(Cl)c(Br)c1O (configuration not stated)	ABHD4 inh 30 | ABHD4 confirm 40
O=C(c1ccc2c(c1)C(=O)N(CCCO)C2=O)c1ccc2c(c1)C(=O)N(CCCO)C2=O	none
CCOC(=O)NC(=O)/C(C#N)=C\Nc1sccc1C(=O)OC	ABHD4 inh 63 | ABHD4 confirm inactive
COc1ccccc1NS(=O)(=O)c1ccc(N/N=C/c2ccccc2OCC(=O)O)c([N+](=O)[O-])c1	ABHD4 inh 60 | ABHD4 confirm 61
COC(=O)[C@H](Cc1c[nH]c2ccccc12)NCc1cccc(B(O)O)c1	ABHD4 inh 77 | ABHD4 confirm 62
CN(c1ccc(O)cc1)c1nc(-c2cccs2)cs1	none
Cc1nc(N)sc1-c1csc(N(C)c2ccc(O)cc2)n1	ABHD4 inh 34 | ABHD4 confirm inactive
O=C(Nc1nc(-c2ccco2)c(-c2ccco2)s1)c1c(F)cccc1Cl	none
Cc1nc(S/C(=C\c2ccc(OCc3ccccc3Cl)cc2)C(=O)O)n[nH]1	none
COC(=O)[C@H](Cc1ccccc1)NC(=O)[C@H]1C[C@@]2(N3CCCC3)c3ccccc3N(C(=O)OC(C)(C)C)[C@H]2N1C(=O)OC(C)(C)C	none (no result: DAGLB inh, TCR-CD3 inh, HTRA1 inh)
CCOc1ccc2[nH]c3c(N4CCc5ccccc5C4)ncnc3c2c1	ABHD4 inh 35 (no result: DAGLB inh, HTRA1 inh) | ABHD4 confirm 53
OC(CNCCC1C=Nc2ccccc21)Cn1c2ccc(Cl)cc2c2cc(Cl)ccc21 (configuration not stated)	ABHD4 inh 34, SIAE primary 27 | ABHD4 confirm 44
N=C1N(C(=O)OCc2ccccc2)/C(=C\C2=CCCCC2)C(Cc2ccccc2)N1Cc1ccccc1 (configuration not stated)	none (no result: DAGLB inh, TCR-CD3 inh, HTRA1 inh)
O=C(CC1Nc2ccccc2NC1=O)Nc1cc(Cl)cc(Cl)c1 (configuration not stated)	none
NC(=S)n1[nH]c(-c2ccc([N+](=O)[O-])cc2)c(N=Nc2cccc([N+](=O)[O-])c2)c1=O	ABHD4 inh 30 | ABHD4 confirm 54
Cc1ccc(CN2CCCCC(NC(=O)c3ccc(Br)cc3)C2=O)cc1 (configuration not stated)	none (no result: DAGLB inh, TCR-CD3 inh, HTRA1 inh)
C[n+]1c(/C=C/c2ccc3c(c2)OCO3)ccc2ccccc21	none
COc1ccc(Nc2ccc(C(=O)O)cc2[N+](=O)[O-])cc1	ABHD4 inh 49 | ABHD4 confirm 43
O=C(CCN1CCCCCC1)c1ccccc1	none
CCOC(=O)CN1C(=O)CSc2ccc(S(=O)(=O)N3CCCC3)cc21	ABHD4 inh 35 | ABHD4 confirm inactive
Cn1c(=O)c2c(-c3ccccc3)n(-c3cccc(O)c3)cc2n(C)c1=O	none (no result: DAGLB inh, HTRA1 inh)
CCOc1ccc(Nc2ccc(C(=O)O)cc2[N+](=O)[O-])cc1	ABHD4 inh 60 | ABHD4 confirm 45
COC(=O)[C@@H](Cc1c[nH]c2ccccc12)NCc1ccc(B(O)O)cc1	ABHD4 inh 72 | ABHD4 confirm 64
O=C1OC(c2ccccc2)(c2cc(Br)c(O)c(Br)c2)c2ccccc21 (configuration not stated)	ABHD4 inh 35 | ABHD4 confirm 32
COCCN1Cc2cc(C(=O)OC)c3c(c2C1=O)c1cc(F)ccc1n3S(=O)(=O)c1cccc(C)c1	none (no result: DAGLB inh, HTRA1 inh)

Screening results: PubChem BioAssay, The Scripps Research Institute Molecular Screening Center
